The subject of data set [1] is A-375. The experiment in a line: Cytotoxicity against human A375 cells assessed as cell survival at 1 to 5 uM after 12 hrs by MTT assay relative to control. It is filed as functional, cell-based. In short, it runs like this:
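A375 cells seeded at 10,000 per well, attached overnight, then exposed in triplicate to 0, 1, 3 or 5 μM for 0, 12 or 24 h; viability by MTT absorbance versus untreated control; IC50 taken as mean of dose-response curves from three experiments.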

The test system of data set [2] is A-375. Kind of data set: Cell cycle arrest in human A375 cells assessed as accumulation at G2/M phase after 24 hrs by propidium iodide staining-based flow cytometry (reference value: 15.2 +/- 0.6%). The class given is functional.
The test system of data set [3] is A-375. The experiment in a line: Cell cycle arrest in human A375 cells assessed as accumulation at sub-G1 phase after 24 hrs by propidium iodide staining-based flow cytometry (reference value: 7.7 +/- 0.1%). It is filed as functional.
Data set [4] relates to B16. The experiment in a line: Cytotoxicity against mouse B16 cells assessed as cell survival at 5 uM after 24 hrs by MTT assay relative to control. The class given is functional. To be noted: B16, 24 h, read-out: Survival. In short, it runs like this:
(§1)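 Cells exposed to agent at 5 µM for 24 h, then growth and viability measured by MTT assay. Survival given as percent of untreated control.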
On the technique in general: Tetrazolium assays rely on reduction of a dye to a coloured formazan, in cell work by metabolically active cells.

The subject of data set [5] is A-375. The experiment in a line: Cell cycle arrest in human A375 cells assessed as accumulation at S phase after 24 hrs by propidium iodide staining-based flow cytometry (reference value: 11.8 +/- 0.1%). The class given is functional. (A flow cytometer gives signals particle by particle.)
Data set [6] is described as follows: Cytotoxicity against human skin fibroblasts assessed as cell survival at 5 uM after 24 hrs by MTT assay relative to control. Also noted: species or system Skin fibroblast. The note with it: read-out: Survival. An outline of the steps: as §1
Data set [7] deals with A549. Kind of data set: Cytotoxicity against human A549 cells assessed as cell survival at 5 uM after 24 hrs by MTT assay relative to control. It is filed as functional. To be noted: A549, 24 h, read-out: Survival. In short, it runs like this: as §1
For data set [8], the system named is HEK-293T. Kind of data set: Cytotoxicity against human 293T cells assessed as cell survival at 5 uM after 24 hrs by MTT assay relative to control. The class given is functional. The note with it: read-out: Survival. An outline of the steps:
as §1

Data set [9] in a line: Cytotoxicity against human RPMI7951 cells assessed as cell survival at 5 uM after 24 hrs by MTT assay relative to control. It is filed as functional. The note with it: RPMI-7951, 24 h, read-out: Survival. An outline of the steps: as §1
Data set [10] relates to A-375. The experiment in a line: Cell cycle arrest in human A375 cells assessed as accumulation at G1 phase after 24 hrs by propidium iodide staining-based flow cytometry (reference value: 65.3 +/- 0.1%). It is filed as functional.
For data set [11], the system named is Ca9-22. The experiment in a line: Cytotoxicity against human Ca9-22 cells assessed as cell survival at 5 uM after 24 hrs by MTT assay relative to control. It is filed as functional. To be noted: Ca9-22, 24 h, read-out: Survival. In short, it runs like this:
as §1

Data set [12] has as its system A2058. The experiment in a line: Cytotoxicity against human A2058 cells assessed as cell survival at 5 uM after 24 hrs by MTT assay relative to control. The class given is functional. The note with it: A2058, 24 h, read-out: Survival. An outline of the steps: as §1
Data set [13] deals with A-375. Kind of data set: Cytotoxicity against human A375 cells assessed as cell survival at 5 uM after 24 hrs by MTT assay relative to control. It is filed as functional. To be noted: A-375, 24 h, read-out: Survival. An outline of the steps: as §1

These results are taken from ChEMBL document CHEMBL3091328, “Synthesis, DNA-binding abilities and anticancer activities of triazole-pyrrolo[2,1-c][1,4]benzodiazepines hybrid scaffolds” (Bioorg Med Chem Lett, 2013).

Calls of active or inactive are those of the source. The calls are words filed in the database; no cut-off is given here.

For the compound `COc1cc2c(cc1OC/C=C/Cn1cc(-c3ccccc3)nn1)N=C[C@@H]1CCCN1C2=O`, the outcome in data set [1] was inactive. Further, the Activity in data set [2] amounted to 5.5%; in data set [3], 7%; in [5], 9.7%; in data set [10], 77.8%. In addition, the viability at 5 µM was found to be 33.9% in data set [4]; 70% in data set [7]; 78% in data set [8]; 79.1% in data set [9]; 61.2% in data set [11]; 53.3% in [12]. For the same compound, in data set [13], the viability at 5 µM came to 69.6%. Also, the viability at 24 h, 5 µM in [6] was 93%.
Take `COc1cc2c(cc1O)N=C[C@@H]1CCCN1C2=O`: the viability at 5 µM turned out to be 66.8% in [4]; 85.4% in [7]; 55.2% in data set [8]; 61.6% in data set [9]; 94.4% in [11]; 54.8% in data set [12]. Moreover, the viability at 5 µM in data set [13] worked out at 52.2%. In addition, in data set [6], the viability at 24 h, 5 µM turned out to be 89.7%.
On to `COc1cc2c(cc1OC/C=C/Cn1cc(-c3ccccc3OC)nn1)N=C[C@@H]1CCCN1C2=O`, for which the outcome in data set [1] was inactive. Also, the Activity worked out at 5.1% in data set [2], 17.3% in data set [3], 8.1% in [5] and 69.5% in data set [10]. The viability at 5 µM amounted to 98.9% in [4]; 91% in data set [7]; 55% in [8]; 83% in data set [9]; 95.6% in [11]; 57.9% in data set [12]. Also, in data set [13], the viability at 5 µM was 58.4%. In data set [6], the viability at 24 h, 5 µM came out at 100%.
As for `COc1cccc(-c2cn(C/C=C/COc3cc4c(cc3OC)C(=O)N3CCC[C@H]3C=N4)nn2)c1`, the result in data set [1] was inactive. In addition, the Activity is listed as 3.5% in [2], 17.6% in data set [3], 7.5% in data set [5] and 71.4% in data set [10]. The viability at 5 µM stood at 107% in data set [4]; 86% in [7]; 40% in data set [8]; 87.2% in data set [9]; 97.5% in data set [11]; 62.8% in [12]. Further, the viability at 5 µM in [13] was 58.3%. In addition, in data set [6], the viability at 24 h, 5 µM worked out at 107%.
With `COc1ccc(-c2cn(C/C=C/COc3cc4c(cc3OC)C(=O)N3CCC[C@H]3C=N4)nn2)cc1`, the result in data set [1] was inactive. For the same compound, the Activity in data set [2] was determined as 5.1%; in data set [3], 13.9%; in data set [5], 7.4%; in [10], 73.6%. The viability at 5 µM came to 75.2% in [4]; 81% in [7]; 40% in data set [8]; 80.1% in data set [9]; 84.1% in data set [11]; 49.2% in [12]. In data set [13], the viability at 5 µM was 69.2%. Also, the viability at 24 h, 5 µM in [6] amounted to 104%.
